Experimental data published in BindingDB's records for doi:10.1016/j.bmcl.2019.08.010 (Stanford University, 2019).

Molecular target: T1, Uridine-cytidine kinase 2 (Homo sapiens, UniProt Q9BZX2)
T1 sequence (Q9BZX2 whole entry): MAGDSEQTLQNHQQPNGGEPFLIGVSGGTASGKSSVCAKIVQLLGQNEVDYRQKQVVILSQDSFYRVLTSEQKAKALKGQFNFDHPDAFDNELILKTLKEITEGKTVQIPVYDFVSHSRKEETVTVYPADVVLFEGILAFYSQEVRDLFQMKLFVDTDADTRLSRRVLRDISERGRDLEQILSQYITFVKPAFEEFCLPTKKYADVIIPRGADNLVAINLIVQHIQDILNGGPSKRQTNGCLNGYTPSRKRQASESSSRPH
Experiment: Inhibition of C-terminally His6-tagged human UCK2 expressed in Escherichia coli BL21(DE3) cells incubated for 15 mins before ATP addition and measured after 60 mins by ADP-Glo kinase assay
How it was run: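 His6-tagged UCK2 (C-terminal tag), purified by Ni-NTA then ion exchange; UCK2 phosphorylates uridine with ATP and ADP-Glo measures the ADP formed, after depleting leftover ATP, as luciferase luminescence. Run in 1536-well format with 0.5 mg/mL BSA, DMSO up to 3%. Primary screen at 33 μM with hit cut-off of 3 SD of the negative control. Confirmation used 8 half-log concentrations, 0.05–167 µM.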

Cc1ccccc1NC(=O)CSCn1[nH]nc2c(=O)nc(Cc3ccc(F)cc3)nc1-2
IC50: 137 µM
